Test results as given in ChEMBL document CHEMBL5126677, “Covalent Modification of the JH2 Domain of Janus Kinase 2” (ACS Med Chem Lett, 2022).

How the values were obtained:
[1] = biological target: T1, Tyrosine-protein kinase JAK2 (Homo sapiens, UniProt O60674); test: Binding affinity to wild type JAK2 JH2 (unknown origin) expressed in baculovirus infected Sf9 insect cells incubated for 20 hrs by competitive fluorescence polarization assay
Outline: (§1)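 JAK2 JH2 domain Kd from a competitive fluorescence polarization tracer-displacement assay, with readings after 30 min and after 20 h incubation. The negative control was tracer in buffer. The positive control used enough protein to bind all tracer, at the same protein concentration used across the assays.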

[2] = biological target: T1, Tyrosine-protein kinase JAK2; test: Binding affinity to wild type JAK2 JH2 (unknown origin) expressed in baculovirus infected Sf9 insect cells incubated for 30 mins by competitive fluorescence polarization assay; outline: as §1
Homo sapiens [3] = species: Homo sapiens; test: Selectivity ratio of Kd for wild type JAK2 JH2 (unknown origin) expressed in baculovirus infected Sf9 insect cells incubated for 30 mins to Kd for wild type JAK2 JH2 (unknown origin) expressed in baculovirus infected Sf9 insect cells incubated for 20 hrs
Homo sapiens [4] = species: Homo sapiens; test: Selectivity ratio of Kd for wild type JAK2 JH1 (unknown origin) expressed in baculovirus infected Sf9 insect cells incubated for 30 mins to Kd for wild type JAK2 JH2 (unknown origin) expressed in baculovirus infected Sf9 insect cells incubated for 20 hrs
Outline: (§2)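 Selectivity is the ratio of JH1 Kd to JH2 Kd, both from the same competitive fluorescence polarization assay. JH2 Kd was taken at the 30 min or 20 h incubation. Controls were tracer in buffer (negative) and saturating protein at the common protein concentration (positive).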

[5] = biological target: T1, Tyrosine-protein kinase JAK2; test: Binding affinity to wild type JAK2 JH1 (unknown origin) expressed in baculovirus infected Sf9 insect cells incubated for 30 mins by competitive fluorescence polarization assay
Homo sapiens [6] = species: Homo sapiens; test: Selectivity ratio of Kd for wild type JAK2 JH1 (unknown origin) expressed in baculovirus infected Sf9 insect cells incubated for 30 mins to Kd for wild type JAK2 JH2 (unknown origin) expressed in baculovirus infected Sf9 insect cells incubated for 30 mins; outline: as §2

T1 sequence (O60674 whole entry, the tested form may be a part): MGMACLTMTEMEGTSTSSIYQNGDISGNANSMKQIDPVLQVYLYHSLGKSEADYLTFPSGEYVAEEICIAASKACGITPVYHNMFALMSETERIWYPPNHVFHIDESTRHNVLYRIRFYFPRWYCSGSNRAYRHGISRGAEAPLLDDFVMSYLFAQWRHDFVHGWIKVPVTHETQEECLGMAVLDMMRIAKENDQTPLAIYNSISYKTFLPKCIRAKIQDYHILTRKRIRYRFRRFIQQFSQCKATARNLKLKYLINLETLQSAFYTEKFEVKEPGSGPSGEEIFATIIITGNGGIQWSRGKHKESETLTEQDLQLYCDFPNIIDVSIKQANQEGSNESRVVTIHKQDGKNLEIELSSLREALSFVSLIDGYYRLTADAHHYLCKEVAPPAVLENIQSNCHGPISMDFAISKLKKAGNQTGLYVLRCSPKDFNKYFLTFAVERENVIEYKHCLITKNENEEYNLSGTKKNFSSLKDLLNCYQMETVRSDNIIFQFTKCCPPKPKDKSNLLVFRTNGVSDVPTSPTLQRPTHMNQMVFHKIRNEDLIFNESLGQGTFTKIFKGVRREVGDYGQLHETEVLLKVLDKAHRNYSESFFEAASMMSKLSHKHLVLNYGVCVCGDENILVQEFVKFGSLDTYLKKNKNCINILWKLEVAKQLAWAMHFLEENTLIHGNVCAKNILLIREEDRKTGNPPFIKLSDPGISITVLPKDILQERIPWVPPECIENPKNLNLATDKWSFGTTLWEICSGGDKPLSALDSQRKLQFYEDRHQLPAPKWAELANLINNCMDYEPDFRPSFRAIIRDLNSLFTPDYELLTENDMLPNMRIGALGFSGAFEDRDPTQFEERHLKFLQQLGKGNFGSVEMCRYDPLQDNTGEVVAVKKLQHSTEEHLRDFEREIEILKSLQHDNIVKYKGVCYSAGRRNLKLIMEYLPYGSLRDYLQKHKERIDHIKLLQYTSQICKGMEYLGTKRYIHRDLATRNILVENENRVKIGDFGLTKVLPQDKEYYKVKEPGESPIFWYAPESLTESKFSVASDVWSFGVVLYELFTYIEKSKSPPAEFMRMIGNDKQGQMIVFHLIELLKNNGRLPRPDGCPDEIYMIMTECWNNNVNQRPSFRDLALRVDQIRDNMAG

Row | SMILES | Kd [1] [nM] | Kd [2] [nM] | Selectivity ratio (Homo sapiens [3]) | Selectivity ratio (Homo sapiens [4]) | Kd [5] [nM] | Selectivity ratio (Homo sapiens [6])
1 | C/C=C/C(=O)NCCc1ccc(F)c(C(=O)n2nc(Nc3ccc(C(=O)NC)cc3)nc2N)c1F | 565 | 578 | 1 | – | – | –
2 | C=CC(=O)NCc1ccc(F)c(C(=O)n2nc(Nc3ccc(C(=O)NC)cc3)nc2N)c1F | 800 | 1250 | 1.6 | – | – | –
3 | C=CC(=O)NCCOc1ccc(F)c(C(=O)n2nc(Nc3ccc(C(=O)NC)cc3)nc2N)c1F | 154 | 617 | 4 | 28.4 | 4370 | 7.1
4 | CNC(=O)c1ccc(Nc2nc(N)n(C(=O)c3c(F)cccc3F)n2)cc1 | 263 | 171 | 0.65 | – | – | –
5 | C=CC(=O)NCCc1cc(F)c(C(=O)n2nc(Nc3ccc(C(=O)NC)cc3)nc2N)c(F)c1 | 75 | 242 | 3.2 | 11.1 | 830 | 3.4
6 | C=CC(=O)NCCc1ccc(F)c(C(=O)n2nc(Nc3ccc(C(=O)NC)cc3)nc2N)c1F | 110 | 556 | 5.1 | 11.6 | 1280 | 2.3
